System: Epithelial cell
Experiment: Recovery of short-circuit current in dog primary bronchial epithelial cells
Type: functional, Canis lupus familiaris
Summary of the method: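 Canine primary bronchial epithelial monolayers in modified Ussing chambers, KRB pH 7.4, 37 °C, voltage clamped to 0 mV. After a full apical concentration-effect series, the mucosal bath was replaced with KRB three consecutive times. Short-circuit current was read 3 min after the third wash and expressed as percent of starting (basal) current.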

Compound | Activity [%]
N/C(=N\C(=O)c1nc(Cl)c(N)nc1N)NCCCCc1ccc(OC2O[C@H](C(=O)O)[C@@H](O)[C@H](O)[C@H]2O)cc1 (some centres not stated) | 86
N/C(=N\C(=O)c1nc(Cl)c(N)nc1N)NCCCCc1ccc(OC[C@@H](O)CO)cc1 | 18
N/C(=N\C(=O)c1nc(Cl)c(N)nc1N)NCCCCc1ccccc1O | 11
N/C(=N\C(=O)c1nc(Cl)c(N)nc1N)NCCCCc1ccc(OS(=O)(=O)O)cc1 | 53
N/C(=N\C(=O)c1nc(Cl)c(N)nc1N)NCCCCCCc1ccccc1 | 12
N/C(=N\C(=O)c1nc(Cl)c(N)nc1N)NCCCCc1ccc(CO)cc1 | 20
N/C(=N\C(=O)c1nc(Cl)c(N)nc1N)NCCCCc1cccc(OCCO)c1 | 30
N/C(=N\C(=O)c1nc(Cl)c(N)nc1N)NCCCCc1ccc(O)cc1 | 24
COc1ccc(COCC/N=C(\N)NC(=O)c2nc(Cl)c(N)nc2N)cc1 | 72
N/C(=N\C(=O)c1nc(Cl)c(N)nc1N)NCCCCc1ccc(OCCC(=O)O)cc1 | 65
N/C(=N\C(=O)c1nc(Cl)c(N)nc1N)NCCCCc1cccc(OCC(O)CO)c1 (configuration not stated) | 37
COc1ccc(CCC/N=C(\N)NC(=O)c2nc(Cl)c(N)nc2N)cc1 | 57
N/C(=N\C(=O)c1nc(Cl)c(N)nc1N)NCCCCc1ccc(O)c(O)c1 | 45
N/C(=N\C(=O)c1nc(Cl)c(N)nc1N)NCCCCc1cccc(O)c1 | 14
CCCCCC/N=C(\N)NC(=O)c1nc(Cl)c(N)nc1N | 24
N/C(=N\C(=O)c1nc(Cl)c(N)nc1N)NCCCCc1ccc(OC[C@H](O)CO)cc1 | 25
N/C(=N\C(=O)c1nc(Cl)c(N)nc1N)NCCCCc1ccc(C(=O)O)cc1 | 65
COc1ccc(CCCC/N=C(\N)NC(=O)c2nc(Cl)c(N)nc2N)cc1 | 19
N/C(=N\C(=O)c1nc(Cl)c(N)nc1N)NCc1ccccc1 [BENZAMIL] | 47
COc1ccc(CCCCC/N=C(\N)NC(=O)c2nc(Cl)c(N)nc2N)cc1 | 5.5
N/C(=N\C(=O)c1nc(Cl)c(N)nc1N)NCCCCCc1ccccc1 | 6

Compound | Activity [%]
N/C(=N\C(=O)c1nc(Cl)c(N)nc1N)NCCCOc1ccc(O)cc1 | 73
COc1ccc(OCCC/N=C(\N)NC(=O)c2nc(Cl)c(N)nc2N)cc1 | 25
N/C(=N\C(=O)c1nc(Cl)c(N)nc1N)NCCCCc1ccc(OCC(=O)O)cc1 | 79
N=C(N)NC(=O)c1nc(Cl)c(N)nc1N [AMILORIDE] | 96
N/C(=N\C(=O)c1nc(Cl)c(N)nc1N)NCCCCc1ccc(OCCO)cc1 | 29
N/C(=N\C(=O)c1nc(Cl)c(N)nc1N)NCCCc1ccc(O)cc1 | 65
N/C(=N\C(=O)c1nc(Cl)c(N)nc1N)NCCCCc1ccccc1OCC(O)CO (configuration not stated) | 63
N/C(=N\C(=O)c1nc(Cl)c(N)nc1N)NCCCCc1ccccc1 | 16
N/C(=N\C(=O)c1nc(Cl)c(N)nc1N)NCCCc1ccccc1 | 23
N/C(=N\C(=O)c1nc(Cl)c(N)nc1N)NCCO | 77
N/C(=N\C(=O)c1nc(Cl)c(N)nc1N)NCCCCCc1ccc(O)cc1 | 29
N/C(=N\C(=O)c1nc(Cl)c(N)nc1N)NCCCCCCCCc1ccccc1 | 12
N/C(=N\C(=O)c1nc(Cl)c(N)nc1N)NCCCCc1ccc(OCC(O)CO)cc1 (configuration not stated) [552-02 FREE BASE] | 20
N/C(=N\C(=O)c1nc(Cl)c(N)nc1N)NCCc1ccc(O)cc1 | 65
N=C(NC(=O)c1nc(Cl)c(N)nc1N)Nc1ccccc1 | 15
N/C(=N\C(=O)c1nc(Cl)c(N)nc1N)NCCc1ccccc1 | 21
N/C(=N\C(=O)c1nc(Cl)c(N)nc1N)NCCCCc1ccc(OCCCO)cc1 | 17
N/C(=N\C(=O)c1nc(Cl)c(N)nc1N)NCCCCc1ccccc1OCCO | 21
N/C(=N\C(=O)c1nc(Cl)c(N)nc1N)NCCCCc1ccc(N)cc1 | 36
CCCCCCCC/N=C(\N)NC(=O)c1nc(Cl)c(N)nc1N | 7
COC(=O)c1ccc(CCCC/N=C(\N)NC(=O)c2nc(Cl)c(N)nc2N)cc1 | 13
